In ChEMBL document CHEMBL1135911, “Synthesis, biological evaluation, and binding mode of novel 1-[2-(diarylmethoxy)ethyl]-2-methyl-5-nitroimidazoles targeted at the HIV-1 reverse transcriptase” (J Med Chem, 2002):

Legend:
[1] = tested on: Human immunodeficiency virus 1; assay: Dose required to achieve 50% protection of MT-4 cells from HIV-1 induced cytopathogenicity; format: functional, organism-based; settings: Human immunodeficiency virus 1, MT4
In short: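 MT-4 cells (1 × 10^4/well) in RPMI 1640 with 10% FCS were infected with 100 CCID50 of HIV-1 IIIB, with or without serial dilutions of compound (DMSO stock diluted in medium). After 4 days at 37 °C, viable cells were counted by MTT. EC50 is the dose giving 50% protection from virus-induced cytopathicity; mean of at least two experiments.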

MT4 [2] = assay: Dose required to reduce the viability of mock-infected cells by 50%; format: functional; settings: Homo sapiens
In short: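 Mock-infected MT-4 cells were run in parallel with the antiviral assay: 1 × 10^4 cells/well, serial compound dilutions, 4 days at 37 °C. Viability was read by MTT. CC50 is the dose that reduces viability by 50%; mean of at least two experiments.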

[3] = target: Human immunodeficiency virus type 1 reverse transcriptase (Human immunodeficiency virus 1, UniProt Q72547); assay: Dose required to inhibit the HIV-1 Reverse transcriptase activity by 50%
In short: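 Highly purified recombinant wild-type HIV-1 RT, RNA-dependent polymerase activity. Buffer: 50 mM Tris-HCl pH 7.8, 80 mM KCl, 6 mM MgCl2, 1 mM DTT, 0.1 mg/mL BSA. Template/primer: poly(rC)/oligo(dG)12-18 at 0.5 OD260 unit/mL. Substrate: [3H]dGTP (1 Ci/mmol). Incubated 30 min at 37 °C; acid-insoluble radioactivity read on glass fibre filters.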

MT4 [4] = assay: (§1) Selectivity Index (CC50:EC50 Ratio); format: functional
[5] = target: Human immunodeficiency virus 1; assay: Anti-HIV-1 activity in MT-4 cells
[6] = as §1
In short: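 Ratio of CC50 (MTT viability of mock-infected MT-4 cells) to EC50 (MTT protection of MT-4 cells from HIV-1 IIIB cytopathicity, 100 CCID50, 4 days at 37 °C).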

SMILES: Cc1ncc([N+](=O)[O-])n1CCOC(c1ccccc1)c1ccccc1Cl (configuration not stated)
- EC50 [1]: 0.6 µM
- CC50 (MT4 [2]): 52 µM
- IC50 [3]: 0.6 µM
- Selectivity index (MT4 [4]): 85

SMILES: Cc1ncc([N+](=O)[O-])n1CCOC(c1ccccc1)c1cccc(F)c1 (configuration not stated)
- EC50 [1]: 0.1 µM
- CC50 (MT4 [2]): > 200 µM
- IC50 [3]: 0.5 µM
- Selectivity index (MT4 [4]): >2000

SMILES: Cc1cccc(C(OCCn2c([N+](=O)[O-])cnc2C)c2ccccc2)c1 (configuration not stated)
- EC50 [1]: 0.1 µM
- CC50 (MT4 [2]): > 200 µM
- IC50 [3]: 0.3 µM
- Selectivity index (MT4 [4]): >2000

SMILES: Cc1ncc([N+](=O)[O-])n1CCOC(c1ccccc1)c1ccc(F)cc1 (configuration not stated)
- EC50 [5]: 0.891 µM

SMILES: Cc1ccc(C(OCCn2c([N+](=O)[O-])cnc2C)c2ccccc2)cc1 (configuration not stated)
- EC50 [5]: 1.41 µM

SMILES: Cc1ncc([N+](=O)[O-])n1CCCOC(c1ccccc1)c1ccccc1
- EC50 [1]: 35 µM
- CC50 (MT4 [2]): 96.5 µM
- Selectivity index (MT4 [4]): 3

SMILES: Cc1cc(C)cc(C(OCCn2c([N+](=O)[O-])cnc2C)c2ccccc2)c1 (configuration not stated)
- EC50 [1]: 0.4 µM
- CC50 (MT4 [2]): 200 µM
- Selectivity index (MT4 [4]): >500

SMILES: Cc1ncc([N+](=O)[O-])n1CCOC(c1ccccc1)c1ccc([N+](=O)[O-])cc1 (configuration not stated)
- EC50 [1]: 5 µM
- CC50 (MT4 [2]): 111 µM
- Selectivity index [6]: 22

SMILES: Cc1ncc([N+](=O)[O-])n1CCOC(c1ccccc1)c1ccc(Cl)c(Cl)c1 (configuration not stated)
- EC50 [1]: 97 µM
- CC50 (MT4 [2]): 200 µM
- Selectivity index (MT4 [4]): >2

SMILES: COc1ccc(C(OCCn2c([N+](=O)[O-])cnc2C)c2ccccc2)cc1 (configuration not stated)
- EC50 [1]: 86 µM
- CC50 (MT4 [2]): > 200 µM
- Selectivity index (MT4 [4]): >2

SMILES: Cc1ncc([N+](=O)[O-])n1CCOC(c1ccccc1)c1cccc(Cl)c1 (configuration not stated)
- EC50 [1]: 0.2 µM
- CC50 (MT4 [2]): > 200 µM
- IC50 [3]: 0.5 µM
- Selectivity index (MT4 [4]): >1000

SMILES: Cc1ncc([N+](=O)[O-])n1CCOC(c1ccccc1)c1ccccc1F (configuration not stated)
- EC50 [1]: 0.2 µM
- CC50 (MT4 [2]): 63 µM
- IC50 [3]: 0.4 µM
- Selectivity index (MT4 [4]): 315

SMILES: Cc1ncc([N+](=O)[O-])n1CCOC(c1ccccc1)c1cccc([N+](=O)[O-])c1 (configuration not stated)
- EC50 [1]: 0.6 µM
- CC50 (MT4 [2]): 92.5 µM
- IC50 [3]: 0.3 µM
- Selectivity index [6]: 154

SMILES: Cc1ncc([N+](=O)[O-])n1CCOC(c1ccccc1)c1ccccc1
- EC50 [1]: 0.2 µM
- CC50 (MT4 [2]): > 200 µM
- Selectivity index (MT4 [4]): >1000

SMILES: Cc1ccccc1C(OCCn1c([N+](=O)[O-])cnc1C)c1ccccc1 (configuration not stated)
- EC50 [1]: 0.2 µM
- CC50 (MT4 [2]): 76 µM
- IC50 [3]: 0.2 µM
- Selectivity index (MT4 [4]): 380

SMILES: CC(C)Nc1cccnc1N1CCN(C(=O)c2cc3cc(NS(C)(=O)=O)ccc3[nH]2)CC1 [DELAVIRDINE]
- EC50 [1]: 0.01 µM
- CC50 (MT4 [2]): > 30 µM

SMILES: Cc1ncc([N+](=O)[O-])n1CCOC(c1ccccc1)c1cc(F)cc(F)c1 (configuration not stated)
- EC50 [1]: 1 µM
- CC50 (MT4 [2]): > 200 µM
- Selectivity index (MT4 [4]): >200

SMILES: Cc1ncc([N+](=O)[O-])n1CCOC(c1ccccc1)c1cc(Cl)cc(Cl)c1 (configuration not stated)
- EC50 [1]: 45 µM
- CC50 (MT4 [2]): > 200 µM
- Selectivity index (MT4 [4]): >4

SMILES: Cc1ncc([N+](=O)[O-])n1CCOC(c1ccccc1)c1ccc(Cl)cc1 (configuration not stated)
- EC50 [5]: 12 µM

SMILES: Cc1ncc([N+](=O)[O-])n1CCOC(c1ccccc1)c1ccc2ccccc2c1 (configuration not stated)
- EC50 [1]: 106 µM
- CC50 (MT4 [2]): > 200 µM
- Selectivity index (MT4 [4]): >1.8

SMILES: CC(=O)Nc1ccc(C(OCCn2c([N+](=O)[O-])cnc2C)c2ccccc2)cc1 (configuration not stated)
- EC50 [1]: > 200 µM
- CC50 (MT4 [2]): > 200 µM

SMILES: Cc1ncc([N+](=O)[O-])n1CCOC(c1ccccc1)c1ccc(C(C)(C)C)cc1 (configuration not stated)
- EC50 [5]: 3.98 µM

SMILES: Cc1ncc([N+](=O)[O-])n1CCOC(c1ccccc1)c1ccc(-c2ccccc2)cc1 (configuration not stated)
- EC50 [5]: 17 µM

SMILES: Cc1ncc([N+](=O)[O-])n1CCOC(c1ccccc1)c1cccc(-n2cccc2)c1 (configuration not stated)
- EC50 [1]: 14 µM
- CC50 (MT4 [2]): > 200 µM
- Selectivity index (MT4 [4]): >14
